This note sets out measurements from paper PMC11737066 (RSC Advances, 2025).

The data set can be described thus: Parallel artificial membrane permeability assay. In kind it is in vitro ADME. Particulars: 24 h incubation at 37 °C; initial minus final donor and acceptor concentration. Put shortly:
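Artificial membrane made of 1% (mass fraction) lecithin in dodecane, applied to hydrophobic PVDF filter donor wells. Test compound solution was added to the donor side, and the donor/acceptor sandwich was incubated 24 h at 37 °C. Donor and acceptor concentrations were taken from maximum absorbance (scan 190–400 nm). Membrane integrity was checked with brilliant cresyl blue and lucifer yellow.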

`CCCCCCCCCCCC[N+](C)(C)Cc1ccccc1.[Br-]` [BAB, dimethyldodecylbenzylammonium bromide]: the “% of compound integrated in membrane” value was “≈ 97%”.

In the case of `CCCCCCCCCCCCCCCC[n+]1ccccc1` [CPC, cetylpyridinium chloride], the “% of compound integrated in membrane” value is given as “≈ 97%”.
